Source: ChEMBL document CHEMBL1151915, “Structure-activity relationship studies of small-molecule inhibitors of Wnt response” (Bioorg Med Chem Lett, 2009)
In brackets after ≈: the same amount, converted by molar mass. Activity calls are given as the source filed them. The rule behind the calls is not given here.

Tests used:
[1] = Half life in mouse hepatocytes; format: ADME, cell-based, Liver, Hepatocyte
In short: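 Cryopreserved murine CD1 hepatocytes (10^5 cells) incubated with 2 μM compound; reactions stopped at set time points with methanol; saline or buffer incubations served as controls.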

Danio rerio = species on record: Danio rerio; assay: Inhibition of fin regeneration in zebrafish; format: functional
[2] = Half life in mouse blood; format: ADME, tissue-based
In short: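 Compound at 2 μM incubated in whole blood from C57BL/6 mice; incubation stopped at set time points by adding methanol; saline or buffer incubations run as controls.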

[3] = Half life in mouse liver S9 fraction; format: ADME, subcellular

| Structure (SMILES) | half-life [1] | inhibition (Danio rerio) | MIC (Danio rerio) | half-life [2] | half-life [3] |
| --- | --- | --- | --- | --- | --- |
| O=C(Nc1ccc(F)cc1)c1ccc(N2C(=O)[C@@H]3[C@H](C2=O)[C@@H]2C=C[C@H]3C2)cc1 | 60 min |  |  |  |  |
| O=C(Nc1ccc(F)cc1F)c1ccc(N2C(=O)[C@@H]3[C@H](C2=O)[C@@H]2C=C[C@H]3C2)cc1 |  | Active |  |  |  |
| COc1ccccc1NC(=O)c1ccc(N2C(=O)[C@@H]3[C@H](C2=O)[C@@H]2C=C[C@H]3C2)cc1 | 10 min |  |  |  |  |
| O=C(Nc1cccc2cccnc12)c1ccc(N2C(=O)[C@@H]3[C@H](C2=O)[C@@H]2C=C[C@H]3C2)cc1 | 20 min |  | 0.5 µM (≈ 0.205 µg/mL) | 60 min | 20 min |
